The record followed here is article PMC3718025 (Bioconjugate chemistry, 2011).

The assay concerns luciferase expression in M21+GL3 cells. In words: Luciferase knockdown. It counts as cell-based, human. Conditions: 25 nM, no transfection agent; 4 h serum free, then 2% serum to 96 h. The essentials: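 M21+GL3 stable clone made by nucleoporation with pGL3-promoter plus pcDNA3.1/hygro (10:1), selected two weeks in 500 μg/ml hygromycin B. siRNA added 4 h at 37°C in serum-free OPTI-MEM, then serum added to 2% and incubated to 96 h total. Lipofectamine 2000-complexed siRNA served as positive control, its medium swapped to DMEM-H with 2% serum. Lysate luminescence read and normalized to total cellular protein.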

“AccGAAAGGucuuAccGGAdTsdTX2 (head to tail) [compound 14]”: the reduction in luciferase was 70%.
